Here are results for 1 compound from ChEMBL document CHEMBL4715918, “Syntheses and evaluation of acridone-naphthalimide derivatives for regulating oncogene PDGFR-β expression” (Bioorg Med Chem, 2021).

Active and inactive are the calls of the source. The rule behind the calls is not given here.

A short description of experiment [1]: Binding affinity to 5'-biotin-d [GCGTCCACCCTCCCTGCCCCGCCGCCCCCCCITCTCCCAGC]-3' i-motif DNA (unknown origin) assessed as change in melting temperature at 10 uM by CD spectroscopy. The method in brief: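 Oligomer 2 µM in BPES buffer pH 5.5, heated to 95 °C for 5 min, cooled slowly and held at 4 °C overnight. Ligand 10 µM. CD ellipticity followed at 288 nm from 25–95 °C (1 mm cuvette); Tm derived, ΔTm against DNA alone.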

The nature of experiment [2]: Binding affinity to FAM-labeled 5'-biotin-d [GCGTCCACCCTCCCTGCCCCGCCGCCCCCCCITCTCCCAGC]-3' i-motif DNA (unknown origin) by microscale thermophoresis assay. The procedure, abridged:
(§1)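 Microscale thermophoresis with DNA held constant at 1 µM. Compound serially diluted 3:4 from 10 µM over 12 points. Samples run in standard glass capillaries with LED and laser power both at 20%. KD derived by fitting.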
For orientation: Microscale thermophoresis detects binding through changes in fluorescence in a small temperature gradient.

For experiment [3], the system named is Quadruplex DNA. Put plainly: Binding affinity to 5'-biotin-d [GCTGGGAGAAGGGGGGGCGGCGGGGCAGGGAGGGTGGACGC]-3' G4-quadruplex DNA (unknown origin) assessed as change in melting temperature at 10 uM by CD spectroscopy. The experiment is classed as nucleic-acid assay. The procedure, abridged: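 Oligomer 2 µM in Tris-HCl pH 7.4, annealed (95 °C for 5 min, slow cooling, 4 °C overnight). Ligand 10 µM. CD ellipticity followed at 263 nm over 25–95 °C; ΔTm taken against DNA alone.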

A short description of experiment [4]: Binding affinity to FAM-labeled 5'-biotin-d[TATAGCTATA-HEG-TATAGCTATA]- 3' duplex DNA (unknown origin) by microscale thermophoresis assay. The procedure, abridged: as §1
A short description of experiment [5]: Binding affinity to 5'-FAM-GCGTCCACCCTCCCTGCCCCGCCGCCCCCCCTTCTCCCAGC-TAMRA-3' i-motif DNA (unknown origin) assessed as unfolding i-motif structure by measuring reduction in I585/I518 ratio at 2 to 10 equiv by FRET assay. Particulars: dose 2-10 equiv. The procedure, abridged:
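FRET probe dual-labelled FAM donor/TAMRA acceptor, annealed, 10 µM in 30 mM BPES buffer with 1 mM EDTA, 100 mM KCl; compound added in equal volume. Emission 500–700 nm recorded, corrected for compound signal in the same buffer; I585/I518 ratio compared. The i-motif forms at pH 6.2 and unfolds at pH 6.4.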

The next experiment deals with MCF7. Nature of the experiment: Binding affinity to wild type PDGFRbeta promoter (unknown origin) in human MCF7 cells assessed as down regulation of PDGFRbeta mRNA expression at 1.25 to 20 uM after 12 hrs by RT-PCR analysis. The format is cell-based. To be noted: dose 1.25-20 µM.
In experiment [6] the target is Quadruplex DNA. Nature of the experiment: Binding affinity to FAM-labeled 5'-biotin-d [GCTGGGAGAAGGGGGGGCGGCGGGGCAGGGAGGGTGGACGC]-3' G4-quadruplex DNA (unknown origin) by microscale thermophoresis assay. The format is nucleic-acid assay. The method in brief: as §1
Experiment [7] has as its system Quadruplex DNA. Put plainly: Binding affinity to 5'-FAM-GGGAGAAGGGGGGGCGGCGGGGCAGGGAGGGTGGAC-TAMRA-3' G4-quadruplex DNA (unknown origin) assessed as stabilization G4-quadruplex structure by measuring increase in I585/I518 ratio by FRET assay. The format is nucleic-acid assay. Particulars: dose 2-10 equiv. The procedure, abridged:
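FRET probe dual-labelled FAM/TAMRA, annealed, 10 µM in 10 mM Tris-HCl pH 7.4 with 10 mM KCl; compound added in equal volume. Emission 500–700 nm recorded, corrected for compound signal in the same buffer; I585/I518 ratio compared.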

As for `C[n+]1ccc(-c2c3nc(c(-c4cc[n+](C)cc4)c4ccc([nH]4)c(-c4cc[n+](C)cc4)c4ccc([nH]4)c(-c4cc[n+](C)cc4)c4nc2C=C4)C=C3)cc1` [TMPYP4], the ΔTm in experiment [1] was 0.11 °C; in the experiment with Quadruplex DNA [3], more than 20 °C. Besides, the Kd worked out at 463 µM in experiment [2], 1310 µM in experiment [4] and 3.96 µM on Quadruplex DNA [6]. Besides, in experiment [5], the outcome was inactive. Further, the Activity result in the experiment with MCF7 and with Quadruplex DNA [7] was “Dose-dependent effect” each time.

As a reminder, the ΔTm is the shift of the melting midpoint relative to a reference. What is called Kd is the constant that tells how readily two partners part at equilibrium. A low value points to a tighter complex.
